In ChEMBL document CHEMBL1151695, “Design, synthesis and preliminary pharmacological evaluation of new analogues of DM232 (unifiram) and DM235 (sunifiram) as cognition modulators” (Bioorg Med Chem, 2008) one finds Activity and minimal effective dose data, which are given here for seven molecules.

In data set [1] the test system is Mus musculus. The data set can be described thus: Effect on passive avoidance in mouse assessed as latency time to enter dark room in retention session at 0.1 mg/kg, ip treated 20 mins before training session. In kind it is functional. The conditions noted are these: route intraperitoneal. The method in brief: (§1)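 Same step-through passive avoidance without scopolamine. Punishment is a 40 cm fall into 10 °C water on entering the dark room. Mice not entering within 60 s at training were excluded. Compound given ip at 1:10 dilution steps, 20 min before training, in saline or saline/DMSO 4:1. Controls received an extra saline injection right after training. Latency to enter the dark room recorded at training and at next-day retention.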

The test system of data set [2] is Mus musculus. The data set can be described thus: Effect on passive avoidance in mouse assessed as latency time to enter dark room in training session at 0.1 mg/kg, ip treated 20 mins before training session. In kind it is functional. The conditions noted are these: route intraperitoneal. The method, boiled down:
as §1

The species entered for data set [3] is Mus musculus. The data set can be described thus: Effect on passive avoidance in mouse treated 20 mins before training session. The data set is classed as functional. The conditions noted are these: read-out: MED. The method, boiled down:
as §1

The test system of data set [4] is Mus musculus. The data set can be described thus: Antiamnesic activity in scopolamine-induced mouse assessed as latency time to enter dark room in retention session at 1.0 mg/kg, ip treated 20 mins before training session by passive avoidance test. In kind it is functional. The conditions noted are these: route intraperitoneal. The method in brief: (§2)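 Step-through passive avoidance in mice: lit and dark compartments joined by a guillotine door. Entering the dark side drops the mouse 40 cm into 10 °C water, a non-painful punishment. Mice not entering within 60 s at training were excluded. Compound given ip at 1:10 dilution steps […], 20 min before training. Vehicle was saline or saline/DMSO 4:1. Scopolamine 1.5 mg/kg ip immediately after punishment. Retention tested next day. MED is the lowest dose reversing amnesia.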

The test system of data set [5] is Mus musculus. The data set can be described thus: Antiamnesic activity in scopolamine-induced mouse assessed as latency time to enter dark room in training session at 1.0 mg/kg, ip treated 20 mins before training session by passive avoidance test. In kind it is functional. The conditions noted are these: route intraperitoneal. The method, boiled down: as §2
For data set [6], the system named is Mus musculus. The data set can be described thus: Antiamnesic activity in ip dosed mouse assessed as reversal of scopolamine-induced memory loss treated 20 mins before training session by passive avoidance test. The data set is classed as functional. The conditions noted are these: read-out: MED. The method, boiled down: as §2
The species named for data set [7] is Mus musculus. The data set can be described thus: Toxicity in mouse assessed as motor coordination after 45 mins by rotarod test. The data set is classed as organism-based. The conditions noted are these: in vivo, 0.75 h. The method in brief:
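Rota-rod: rod 30 cm long, 15 cm above the base, split into five sections, rotating at 16 rpm. Falls counted over 30 s. Mice with fewer than 3 or more than 6 falls in the pretest were rejected. Performance measured at pretest and 15, 30 and 45 min after test start. Compared with saline-treated mice.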
(The rotarod test checks motor coordination on a turning rod.)

The species entered for data set [8] is Mus musculus. The data set can be described thus: Toxicity in mouse assessed as spontaneous motility and inspection activity after 5 mins by hole board test. The conditions noted are these: in vivo. In kind it is organism-based. The method, boiled down:
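Hole-board: 40 cm square plane with 16 holes of 3 cm, arranged 4×4. Each mouse placed centrally and free to move for […]. Photocells counted locomotion (spontaneous motility) and hole exploration, both as counts in 5 min. Compared with saline-treated mice.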

In data set [9] the test system is Mus musculus. The data set can be described thus: Antiamnesic activity in scopolamine-induced mouse assessed as latency time to enter dark room in retention session at 0.01 mg/kg, ip treated 20 mins before training session by passive avoidance test. In kind it is functional. The conditions noted are these: route intraperitoneal. The method in brief:
as §2

Data set [10] has as its system Mus musculus. The data set can be described thus: Antiamnesic activity in scopolamine-induced mouse assessed as latency time to enter dark room in training session at 0.01 mg/kg, ip treated 20 mins before training session by passive avoidance test. In kind it is functional. The conditions noted are these: route intraperitoneal. The method in brief: as §2
The test system of data set [11] is Mus musculus. The data set can be described thus: Effect on passive avoidance in mouse assessed as latency time to enter dark room in retention session at 0.01 mg/kg, ip treated 20 mins before training session. In kind it is functional. The conditions noted are these: route intraperitoneal. The method, boiled down: as §1
Data set [12] concerns Mus musculus. The data set can be described thus: Effect on passive avoidance in mouse assessed as latency time to enter dark room in training session at 0.01 mg/kg, ip treated 20 mins before training session. The data set is classed as functional. The conditions noted are these: route intraperitoneal. The method in brief: as §1
In data set [13] the test system is Mus musculus. The data set can be described thus: Antiamnesic activity in scopolamine-induced mouse assessed as latency time to enter dark room in retention session at 0.001 mg/kg, ip treated 20 mins before training session by passive avoidance test. The conditions noted are these: route intraperitoneal. In kind it is functional. The method, boiled down: as §2

In data set [14] the test system is Mus musculus. The data set can be described thus: Antiamnesic activity in scopolamine-induced mouse assessed as latency time to enter dark room in training session at 0.001 mg/kg, ip treated 20 mins before training session by passive avoidance test. The conditions noted are these: route intraperitoneal. The data set is classed as functional. The method in brief:
as §2

Data set [15] relates to Mus musculus. The data set can be described thus: Antiamnesic activity in scopolamine-induced mouse assessed as latency time to enter dark room in retention session at 30 mg/kg, ip treated 20 mins before training session by passive avoidance test. The conditions noted are these: route intraperitoneal. In kind it is functional. The method in brief:
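Mouse step-through passive avoidance in a two-compartment box (lit and dark, guillotine door); entry into the dark side is punished by a fall from 40 cm into a 10 °C water bath. Drug given ip 20 min before training. Scopolamine 1.5 mg/kg given immediately after training. Retention tested the next day, read as latency to enter the dark room. Mice not entering within 60 s at training were excluded.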

For data set [16], the system named is Mus musculus. The data set can be described thus: Antiamnesic activity in scopolamine-induced mouse assessed as latency time to enter dark room in training session at 30 mg/kg, ip treated 20 mins before training session by passive avoidance test. The conditions noted are these: route intraperitoneal. In kind it is functional.
Data set [17] relates to Mus musculus. The data set can be described thus: Antiamnesic activity in scopolamine-induced mouse assessed as latency time to enter dark room in retention session at 10 mg/kg, ip treated 20 mins before training session by passive avoidance test. The conditions noted are these: route intraperitoneal. The data set is classed as functional. The method, boiled down:
as §2

For data set [18], the system named is Mus musculus. The data set can be described thus: Antiamnesic activity in scopolamine-induced mouse assessed as latency time to enter dark room in training session at 10 mg/kg, ip treated 20 mins before training session by passive avoidance test. The data set is classed as functional. The conditions noted are these: route intraperitoneal. The method, boiled down: as §2

Data set [19] has as its system Mus musculus. The data set can be described thus: Antiamnesic activity in scopolamine-induced mouse assessed as latency time to enter dark room in retention session at 0.1 mg/kg, ip treated 20 mins before training session by passive avoidance test. The data set is classed as functional. The conditions noted are these: route intraperitoneal. The method, boiled down:
as §2

Data set [20] concerns Mus musculus. The data set can be described thus: Antiamnesic activity in scopolamine-induced mouse assessed as latency time to enter dark room in training session at 0.1 mg/kg, ip treated 20 mins before training session by passive avoidance test. The conditions noted are these: route intraperitoneal. In kind it is functional. The method, boiled down:
as §2

With `CCC(=O)N[C@H]1CC[C@H](NS(=O)(=O)c2ccc(F)cc2)CC1`, the Activity in the data set with Mus musculus [1] was 56.3 s; in the data set with Mus musculus [2], 16.9 s; with Mus musculus [4] it was 16.4 s; in the data set with Mus musculus [5], 17.5 s; in the data set listed under Mus musculus [7] it was “Non-toxic”; in the data set listed under Mus musculus [8] it was “Non-toxic”. Also, the minimal effective dose in the data set listed under Mus musculus [3] was determined as 0.1 mg/kg; with Mus musculus [6], 1 mg/kg.

For `CC(=O)NC1CCN(S(=O)(=O)c2ccc(F)cc2)CC1` [SAPUNIFIRAM], the Activity is on record as 126.8 s with Mus musculus [1]; 19.1 s with Mus musculus [2]; 90.6 s in the data set with Mus musculus [9]; 14.5 s in the data set on Mus musculus [10]; “Non-toxic” in the data set listed under Mus musculus [7]; “Non-toxic” in the data set listed under Mus musculus [8]. In addition, the minimal effective dose is 0.1 mg/kg in the data set listed under Mus musculus [3] and 0.01 mg/kg with Mus musculus [6].

For `O=C1CCC2CN(S(=O)(=O)c3ccc(F)cc3)CCN12` (stereo unspecified) [UNIFIRAM], the Activity in the data set on Mus musculus [11] is on record as 131.6 s; in the data set with Mus musculus [12], 15.4 s; in the data set on Mus musculus [13], 104.4 s; with Mus musculus [14] it was 19.7 s; in the data set filed under Mus musculus [7] it was “Non-toxic”; in the data set filed under Mus musculus [8], “Non-toxic”. In addition, the minimal effective dose in the data set filed under Mus musculus [3] came out at 0.01 mg/kg; in the data set on Mus musculus [6], 0.001 mg/kg.

For the molecule `NC(=O)CN1CCCC1=O` [PIRACETAM], the Activity in the data set on Mus musculus [15] is given as 108.8 s; in the data set on Mus musculus [16], 17.6 s. In addition, the minimal effective dose with Mus musculus [6] was 30 mg/kg.

For `CC(=O)N[C@H]1CC[C@H](NS(=O)(=O)c2ccc(F)cc2)CC1`, the Activity with Mus musculus [11] is given as 52.8 s; in the data set on Mus musculus [12], 19.2 s; in the data set on Mus musculus [17], 26.3 s; with Mus musculus [18], 17 s; in the data set listed under Mus musculus [7], “Non-toxic”; in the data set filed under Mus musculus [8] it was “Non-toxic”. Besides, the minimal effective dose in the data set filed under Mus musculus [3] stood at 0.01 mg/kg; with Mus musculus [6], 10 mg/kg.

With `CC(C)S(=O)(=O)Nc1ccc(N(C)C(=O)c2ccccc2)cc1`, the Activity was 121 s in the data set with Mus musculus [1]; 17.3 s in the data set with Mus musculus [2]; 75.9 s in the data set on Mus musculus [19]; 21.6 s with Mus musculus [20]; “Non-toxic” in the data set listed under Mus musculus [7]; “Non-toxic” in the data set listed under Mus musculus [8]. Moreover, the minimal effective dose in the data set listed under Mus musculus [3] and with Mus musculus [6] was 0.1 mg/kg each time.

As for `CCC(=O)N1CCN(C(=O)c2ccccc2)CC1` [SUNIFIRAM], the Activity is listed as 126.7 s in the data set with Mus musculus [11]; 18.1 s with Mus musculus [12]; 91.5 s with Mus musculus [13]; 20.5 s in the data set with Mus musculus [14]; “Non-toxic” in the data set filed under Mus musculus [7]; “Non-toxic” in the data set filed under Mus musculus [8]. Besides, the minimal effective dose was 0.01 mg/kg in the data set filed under Mus musculus [3] and 0.001 mg/kg in the data set on Mus musculus [6].
